1 compound from ChEMBL document CHEMBL4130626, “α-Arylidene Diacylglycerol-Lactones (DAG-Lactones) as Selective Ras Guanine-Releasing Protein 3 (RasGRP3) Ligands” (J Med Chem, 2018) can be followed below.

Broadly, the EC50 is the concentration that produces a half-maximal response.

Holding throughout (assay type): cell-based
For assay [1], the species on record is Homo sapiens. Nature of the assay: Selectivity ratio of EC50 for PKCdelta (unknown origin) expressed in HEK293 cells harboring GFP-tagged RasGRP3 to EC50 for GFP-tagged RasGRP3 (unknown origin) expressed in HEK293 cells. The gist of the method:
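One EC50 comes from PKCδ S299 phosphorylation on immunoblot, the other from Ras-GTP pulled down on Raf1-RBD. Both signals normalised to 1000 nM PMA. EC50s above 10 µM are extrapolated.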

The target in assay [2] is T1, RAS guanyl-releasing protein 1 (Homo sapiens, UniProt O95267).
T1 sequence (O95267 whole entry): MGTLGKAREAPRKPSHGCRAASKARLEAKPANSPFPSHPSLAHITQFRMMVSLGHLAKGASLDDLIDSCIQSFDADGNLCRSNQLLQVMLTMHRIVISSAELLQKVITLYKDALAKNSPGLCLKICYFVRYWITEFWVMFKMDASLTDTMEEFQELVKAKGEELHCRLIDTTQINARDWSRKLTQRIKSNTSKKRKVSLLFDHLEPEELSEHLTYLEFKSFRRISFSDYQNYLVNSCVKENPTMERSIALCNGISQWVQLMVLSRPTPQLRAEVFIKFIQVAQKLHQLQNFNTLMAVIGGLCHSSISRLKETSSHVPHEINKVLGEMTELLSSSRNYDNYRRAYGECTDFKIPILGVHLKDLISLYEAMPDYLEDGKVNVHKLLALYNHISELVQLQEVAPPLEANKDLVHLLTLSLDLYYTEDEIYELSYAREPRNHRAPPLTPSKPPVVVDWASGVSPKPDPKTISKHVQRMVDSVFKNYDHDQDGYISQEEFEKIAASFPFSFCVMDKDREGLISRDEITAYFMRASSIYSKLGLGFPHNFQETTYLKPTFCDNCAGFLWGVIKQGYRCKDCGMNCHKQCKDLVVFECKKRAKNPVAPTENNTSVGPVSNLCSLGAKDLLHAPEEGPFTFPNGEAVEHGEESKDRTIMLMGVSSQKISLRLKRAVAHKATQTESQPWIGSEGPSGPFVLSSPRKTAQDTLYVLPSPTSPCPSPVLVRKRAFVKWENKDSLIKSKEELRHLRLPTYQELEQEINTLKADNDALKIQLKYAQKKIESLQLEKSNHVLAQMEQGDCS
Nature of the assay: Activation of GFP-tagged RasGRP1 (unknown origin) expressed in human LNCAP cells assessed as ERK1/2 phosphorylation after 30 mins by immunoblot method. In a few lines:
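Cells expressing GFP-RasGRP1/3 (HEK293 or LNCaP, 48 h after plating, transfected; expression checked by fluorescence 24-48 h later) or Ramos with endogenous RasGRP3 treated with half-log increasing concentrations (max 10 µM), 1000 nM PMA or DMSO, 37 °C, 30 min, 5% CO2. RasGTP by Raf1 RBD bead pulldown and anti-Pan-Ras immunoblot; pERK by western blot. Band intensities normalized to 1000 nM PMA; EC50 from n = 3.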

Assay [3] has as its target T2, Ras guanyl-releasing protein 3 (Homo sapiens, UniProt Q8IV61).
T2 sequence (Q8IV61 whole entry): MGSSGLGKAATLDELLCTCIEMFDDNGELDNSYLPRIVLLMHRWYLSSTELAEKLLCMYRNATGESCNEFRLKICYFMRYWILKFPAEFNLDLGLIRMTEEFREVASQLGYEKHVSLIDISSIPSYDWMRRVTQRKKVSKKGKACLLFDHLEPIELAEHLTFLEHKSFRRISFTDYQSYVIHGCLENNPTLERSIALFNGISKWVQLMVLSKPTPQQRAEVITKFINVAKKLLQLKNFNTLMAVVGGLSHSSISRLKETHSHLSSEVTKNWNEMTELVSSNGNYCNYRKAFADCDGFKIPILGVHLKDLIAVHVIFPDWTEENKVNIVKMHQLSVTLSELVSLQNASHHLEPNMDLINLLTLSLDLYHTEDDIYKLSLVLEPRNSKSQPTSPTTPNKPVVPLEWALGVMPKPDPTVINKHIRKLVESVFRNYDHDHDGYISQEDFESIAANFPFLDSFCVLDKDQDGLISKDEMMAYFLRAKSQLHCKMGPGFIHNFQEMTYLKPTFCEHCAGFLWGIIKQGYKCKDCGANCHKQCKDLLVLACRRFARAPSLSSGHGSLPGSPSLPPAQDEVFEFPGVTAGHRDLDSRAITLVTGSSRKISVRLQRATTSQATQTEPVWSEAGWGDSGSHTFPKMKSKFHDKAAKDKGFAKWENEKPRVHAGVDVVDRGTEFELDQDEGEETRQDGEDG
Nature of the assay: Activation of GFP-tagged RasGRP3 (unknown origin) expressed in HEK293 cells after 30 mins by immunoblot method. In a few lines:
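HEK293 cells grown in EMEM + 10% FBS, transfected after 48 h with GFP-RasGRP3 (Lipofectamine Plus). Treated 30 min at 37 °C, 5% CO2, with half-log increasing concentrations up to 10 µM, 1000 nM PMA or DMSO. Active Ras pulled down from lysates on Raf1-RBD agarose (60 min, 4 °C), immunoblotted with anti-Pan-Ras. Band intensity normalised to 1000 nM PMA. EC50 is the mean of n = 3.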

The species named for assay [4] is Homo sapiens. Nature of the assay: Selectivity ratio of EC50 for PKCdelta (unknown origin) expressed in HEK293 cells harboring GFP-tagged RasGRP1 to EC50 for GFP-tagged RasGRP1 (unknown origin) expressed in HEK293 cells.

For `Cn1cc(/C=C2\CC(CO)(COC(=O)C(C)(C)C)OC2=O)c2ccccc21` (centres undefined), the Ratio EC50 in the assay filed under Homo sapiens [1] turned out to be 9.2; in the assay filed under Homo sapiens [4] it was 14.7. The EC50 is 3.73 µM in assay [2] and 1.83 µM in assay [3].
